Activity calls are given as the source filed them. The rule behind the calls is not given here.
Key:
L1210 = experiment: Cytostatic activity against mouse L1210 cells after 48 hrs by MTT assay; assay type: functional, cell-based; conditions: L1210, 48 h
[1] = Cytostatic activity against human Molt4/C8 cells after 72 hrs by MTT assay; assay type: functional, cell-based; conditions: MOLT-4, 72 h
CCRF-CEM = experiment: Cytostatic activity against human CEM cells after 72 hrs by MTT assay; assay type: functional, cell-based
HeLa = experiment: Cytostatic activity against human HeLa cells after 72 hrs by MTT assay; assay type: functional, cell-based
How it was run: (§1)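 Monolayer cells were grown in DMEM with 10% FBS, 2 mM L-glutamine, penicillin and streptomycin at 37 °C under 5% CO2. They were seeded on day 0 at 1 × 10⁴ to 3 × 10⁴ cells/ml and exposed to five 10-fold dilutions (10⁻⁸ to 10⁻⁴ M) for 72 h, with a solvent control. Read-out was MTT. Quadruplicates in three experiments (WI 38: one experiment). IC50 by linear regression of percentage-of-growth.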

MIA PaCa-2 = experiment: Cytostatic activity against human MIAPaCa2 cells after 72 hrs by MTT assay; assay type: functional, cell-based; conditions: MIA PaCa-2, 72 h; how it was run: as §1
SW-620 = experiment: Cytostatic activity against human SW620 cells after 72 hrs by MTT assay; assay type: functional, cell-based; conditions: SW-620, 72 h; how it was run: as §1
MCF7 = experiment: Cytostatic activity against human MCF7 cells after 72 hrs by MTT assay; assay type: functional, cell-based; conditions: MCF7, 72 h; how it was run: as §1
NCI-H460 = experiment: Cytostatic activity against human H460 cells after 72 hrs by MTT assay; assay type: functional, cell-based; conditions: NCI-H460, 72 h; how it was run: as §1
[2] = Cytostatic activity against human WI38 cells after 72 hrs by MTT assay; assay type: ADME, cell-based; conditions: WI-38, 72 h; how it was run: as §1
[3] = tested on: Human immunodeficiency virus 1; experiment: Antiviral activity against HIV1 3B infected in human CEM cells assessed as inhibition of virus-induced cytopathicity; assay type: functional, organism-based; conditions: CCRF-CEM
[4] = tested on: Human immunodeficiency virus 2; experiment: Antiviral activity against HIV2 ROD infected in human CEM cells assessed as inhibition of virus-induced cytopathicity; assay type: functional, organism-based; conditions: CCRF-CEM
Human alphaherpesvirus 1 = experiment: Antiviral activity against Herpes simplex virus 1 infected in HEL cells assessed as inhibition of virus-induced cytopathicity; assay type: functional, organism-based
Human alphaherpesvirus 2 = experiment: Antiviral activity against Herpes simplex virus 2 infected in HEL cells assessed as inhibition of virus-induced cytopathicity; assay type: functional, organism-based
Vaccinia virus = experiment: Antiviral activity against Vaccinia virus infected in HEL cells assessed as inhibition of virus-induced cytopathicity; assay type: functional, organism-based; conditions: Orthopoxvirus vaccinia
How it was run: (§2)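 Cell cultures were exposed for 2 h to 100 CCID50 of virus, and residual virus was then removed. Infected cells were further incubated with medium containing varying compound concentrations for 3 days at 37 °C. Virus-induced cytopathogenicity was scored microscopically. EC50 is the concentration giving a 50% reduction of cytopathogenicity.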

Human alphaherpesvirus 3 = experiment: Antiviral activity against Varicella-Zoster virus infected in HEL cells assessed as inhibition of virus-induced cytopathicity; assay type: functional, organism-based
Cytomegalovirus = experiment: Antiviral activity against Cytomegalovirus infected in HEL cells assessed as inhibition of virus-induced cytopathicity; assay type: functional, organism-based
How it was run: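 Confluent HEL fibroblasts were infected with CMV strains Davis and AD-169 at 100 PFU per well for 2 h, then virus was removed. Graded concentrations were added in duplicate and cultures kept 7 days at 37 °C. Cytopathogenicity was scored microscopically after ethanol fixation and Giemsa staining. EC50 is the 50% reduction.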

[5] = tested on: Vesicular stomatitis virus; experiment: Antiviral activity against Vesicular stomatitis virus infected in HEL cells assessed as inhibition of virus-induced cytopathicity; assay type: functional, organism-based; how it was run: as §2
Human respirovirus 3 = experiment: Antiviral activity against Parainfluenza-3 virus infected in african green monkey Vero cells assessed as inhibition of virus-induced cytopathicity; assay type: functional, organism-based
How it was run: (§3)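 Cells were infected with 100 CCID50 of virus for 2 h, then residual virus was removed. Medium with graded compound concentrations was added and cultures were kept 3 days at 37 °C. Cytopathogenicity was scored microscopically. EC50 is the concentration reducing virus-induced cytopathogenicity by 50%.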

[6] = tested on: Mammalian orthoreovirus 1; experiment: Antiviral activity against Reovirus 1 infected in african green monkey Vero cells assessed as inhibition of virus-induced cytopathicity; assay type: functional, organism-based; how it was run: as §3
Sindbis virus = experiment: Antiviral activity against Sindbis virus infected in african green monkey Vero cells assessed as inhibition of virus-induced cytopathicity; assay type: functional, organism-based; how it was run: as §3
Coxsackievirus B4 [7] = experiment: Antiviral activity against Coxsackievirus B4 infected in african green monkey Vero cells assessed as inhibition of virus-induced cytopathicity; assay type: functional, organism-based; how it was run: as §3
Punta Toro virus = experiment: Antiviral activity against Punta Toro virus infected in african green monkey Vero cells assessed as inhibition of virus-induced cytopathicity; assay type: functional, organism-based; how it was run: as §3
[8] = tested on: Respiratory syncytial virus; experiment: Antiviral activity against Respiratory syncytial virus infected in human HeLa cells assessed as inhibition of virus-induced cytopathicity; assay type: functional, organism-based; how it was run: as §3
[9] = tested on: Vesicular stomatitis virus; experiment: Antiviral activity against Vesicular stomatitis virus infected in human HeLa cells assessed as inhibition of virus-induced cytopathicity; assay type: functional, organism-based; how it was run: as §2
Coxsackievirus B4 [10] = experiment: Antiviral activity against Coxsackievirus B4 infected in human HeLa cells assessed as inhibition of virus-induced cytopathicity; assay type: functional, organism-based; how it was run: as §3

## COC(=O)[C@H](C)NP(=O)(OCCCNC(=O)Cc1c(C)n(C(=O)c2ccc(Cl)cc2)c2ccc(OC)cc12)Oc1ccc(Cl)cc1 (stereo not given in full)
L1210
  IC50: 24 µM
[1]
  IC50: 28 µM
CCRF-CEM
  IC50: 11 µM
HeLa
  IC50: 17 µM
MIA PaCa-2
  IC50: 8 µM
SW-620
  IC50: 15 µM
MCF7
  IC50: 16 µM
NCI-H460
  IC50: 18 µM
[2]
  IC50: 16 µM
[3]
  Activity: inactive
[4]
  Activity: inactive
Human alphaherpesvirus 1
  Activity: inactive
Human alphaherpesvirus 2
  Activity: inactive
Vaccinia virus
  Activity: inactive
Human alphaherpesvirus 3
  Activity: inactive
Cytomegalovirus
  Activity: inactive
[5]
  Activity: inactive
Human respirovirus 3
  Activity: inactive
[6]
  Activity: inactive
Sindbis virus
  Activity: inactive
Coxsackievirus B4 [7]
  Activity: inactive
Punta Toro virus
  Activity: inactive
[8]
  Activity: inactive
[9]
  Activity: inactive
Coxsackievirus B4 [10]
  Activity: inactive

— ChEMBL document CHEMBL1152859, “The novel phosphoramidate derivatives of NSAID 3-hydroxypropylamides: synthesis, cytostatic and antiviral activity evaluations” (Eur J Med Chem, 2009)
